pIC50: −log10 of the molar value. Where two headings read alike, the source gives them in different places.
Legend:
[1] = system: cyclin D1 in SKOV3 tumors; experiment: Cyclin D1 in SKOV3 xenograft tumors; type: in vivo, mice; settings: 60 mg/kg oral once daily, observed at 12 h
Outline: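 Female athymic nude mice (Foxn1nu, 6–8 weeks) were given intraperitoneal SKOV3-luc cells, and tumours were confirmed after about 3 weeks. Dosing: 60 mg/kg oral, daily for 7 days, as a suspension in 30% Kolliphor HS 15 (6 mg/mL, 10 mL/kg); vehicle controls, n = 3. Tumours were taken after the last dose; archived 24-h single-dose tumours were also used. Lysate (5 µg protein) run in a total cyclin D1 sandwich ELISA in duplicate, read at OD 450 nm.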

[2] = system: mortalin; experiment: Western blot of total mortalin in ovarian cancer cells; type: cell-based, human
[3] = single oral dose study, tumor-bearing mice; cited from earlier work
[4] = system: cyclin D1 in SKOV3 cells; experiment: Concentration- and time-dependent changes in cyclin D1 in SKOV3 cells; type: cell-based, human
Outline: (§1)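 Cells grown in RPMI 1640 with 10% FBS and 1% antibiotic-antimycotic, seeded overnight at 37°C, 5% CO2, then exposed to test compound (DMSO) at 0–15 µM for 24 h. SKOV3 only: 2–24 h time course at 2.5 and 10 µM, and washout after 24 h at 10 µM with recovery at 4, 8, 24 h. Cyclin D1 measured by sandwich ELISA (5 µg protein, duplicates, OD 450 nm) and by western blot (20 µg lysate, β-actin reprobe).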

[5] = system: cyclin D1 in A2780 cells; experiment: Concentration-dependent changes in cyclin D1 in A2780 cells; type: cell-based, human; settings: 24 h exposure, 1-15 µM, ELISA
Outline: as §1

[6] = animal models; cited from earlier work
[7] = system: colorectal tumors; settings: APCmin/+ mouse, cited from earlier work
[8] = type: in vivo, mice
Outline: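 Tumour-bearing nude mice (intraperitoneal SKOV3) received 60 mg/kg oral daily for 7 days in 30% Kolliphor HS 15. Saphenous blood was taken at 1, 4, 6, 8, 12 h after the first dose and at troughs 24–144 h, with 3 mice per point in rotating subgroups. Tissues were taken after the last dose. For HPLC-UV, plasma or tissue homogenate (3 mL/g phosphate buffer, pH 7.4) plus internal standard underwent acetonitrile precipitation, centrifugation and filtration. LLOQ 5 ng/mL; values given as mean ± SD.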

[9] = system: xenograft tumor models; settings: 60 mg/kg QD; cited from earlier work
[10] = system: ccK18; experiment: ccK18 quantification in mouse plasma; type: in vivo, mice; settings: single IV dose 10 mg/kg, 2–4 h after dosing; vehicle approx 700 U/L
[11] = 60 mg/kg oral once daily for seven days
[12] = 60 mg/kg oral once daily, at 1 h

pIC50 ([4]; Homo sapiens, SK-OV-3, read-out: IC50 of cyclin D1 reduction): 5.30 to 5.40 | accumulation of the drug in plasma [8, 11]: No significant accumulation | mean trough concentrations in the plasma [8, 11]: 18.8 ± 6.6 ng/mL | peak tumor concentration [8, 12]: around 4,000 ng/ml | peak tumor concentration (equivalent) [8, 12]: ~ 10 µM
Structure (SMILES): CC1(C)CC(C)(C)c2cc(NC(=S)Nc3ccc([N+](=O)[O-])cc3)ccc2S1 [SHetA2]
maximum reduction in cyclin D1 in tumor [1]: ~ 70% | effect on total mortalin levels [2]: no effect | elimination half-life [3]: 4.5 h | cyclin D1 level restored, of baseline ([4]; 24 h after drug removal, after 24 h exposure to 10 µM): over 80% | maximum inhibition of cyclin D1 levels ([4]; SKOV3 cells, 24 h exposure, 1-15 µM, ELISA): ~ 70% | time at which cyclin D1 levels began to recover after drug removal ([4]; after 24 h exposure to 10 µM, drug removed from culture medium): 4 h | cyclin D1 reduction / inhibition observed ([4]; cancer cells (cell line not named at the place), dose-dependent): up to 70% | maximum inhibition of cyclin D1 levels [5]: ~ 80% | adverse effects in genetic toxicology assays and toxicity tests [6]: no adverse effects observed | reduction of cyclin D1 in the tumors ([7]; 30 mg/kg QD): 50% | reduction of cyclin D1 in the tumors ([7]; 60 mg/kg QD): 90% | reduction of incidence of colorectal tumors ([7]; QD doses of 30 or 60 mg/kg): over 50% | antitumor activity [9]: 40–60% | peak plasma ccK18 level [10]: 913 U/L

— publication PMC11610768 (The AAPS journal, 2023)
